Assay results from different studies.
Each line is one published result; the experiments were not run side by side.
Target: Rho-associated protein kinase 2 (ROCK2, Homo sapiens, UniProt O75116)

| SMILES | read-out | method | concentration | remaining binding [%] |
| --- | --- | --- | --- | --- |
| COc1cnc(Nc2cccc(S(N)(=O)=O)c2)nc1N1CCN(c2ccccc2)CC1 | binding | competition with immobilised ligand | 1 µM | 90 |
| FC(F)(F)Oc1cccc(-c2cnc3ccc(-c4ccncc4)nn23)c1 | binding | competition with immobilised ligand | 5 µM | 42 |
| CN1CCN(c2cnc3c(C4CCN(C(=O)c5ccc(OC(F)(F)F)cc5N)CC4)ncnc3c2)CC1 | cell-free assay | competition with immobilised ligand | 1 µM | 100 |
| C=CC(=O)N1CCC(C(=O)NCC(=O)N2CCN(c3nc(-c4cnc(N)nc4C(F)F)nc(N4CCOCC4)n3)CC2)CC1 | binding | competition with immobilised ligand | 1 µM | 90 |
| N#Cc1ccccc1CSc1nnc2c(n1)[nH]c1ccccc12 | binding | competition with immobilised ligand | 10 µM | 80 |
| CN(c1nccc(-c2cnn3ncccc23)n1)C1CC1 | binding | – | 1 µM | 100 |
| COCCOc1nc(-c2ccc(Cl)nc2)nc2c1CN(C(=O)c1ncn3ccccc13)CC2 | cell-free assay | competition with immobilised ligand | 0.1 µM | 76 |
| O=C(Nc1c[nH]nc1C(=O)NC1CCNCC1)c1cc(F)cc(F)c1 | binding | competition with immobilised ligand | 1 µM | 88 |
| CC(=O)N1CCC(c2ccc(C(=O)NC(=N)N)cc2C(F)(F)F)CC1 | cell-free assay | competition with immobilised ligand | 1 µM | 100 |
| Cc1cnc(Nc2ccc(C(=O)N3CCC(N4CCCC4)CC3)cc2)nc1-c1cc2ccccc2s1 | binding | competition with immobilised ligand | 1 µM | 11 |
| CN(CCCC(F)(F)F)c1nccc(-c2cnn3ncccc23)n1 | binding | – | 1 µM | 100 |
| O=C(c1ccc(Nc2nccc(-c3cc4ccccc4s3)n2)cc1)N1CCC(N2CCCC2)CC1 | binding | competition with immobilised ligand | 1 µM | 7.4 |
| CNC(=O)[C@@H]1CC[C@@H](n2c(-c3ccc4cnccc4c3)nc3ccc(C(=O)NCc4cccc(C(N)=O)c4)cc32)C1 | binding | competition with immobilised ligand | 1 µM | 100 |
| C[C@H](c1cccc(C#N)c1)n1cc(Cl)cc(C(N)=O)c1=N | cell-free assay | competition with immobilised ligand | 1 µM | 94 |
| F[C@@H]1CCN(c2nccc(-c3cnn4ncccc34)n2)C1 | binding | – | 1 µM | 100 |
| O=C(c1ccc(Nc2ncc(Cl)c(-c3ccc(Cl)s3)n2)cc1)N1CCC(N2CCCC2)CC1 | binding | competition with immobilised ligand | 1 µM | 4.3 |
| O=C(NCCCC1CCCCC1)c1ccc(CNC(=O)c2cnn(-c3ccccc3)c2C(F)(F)F)cc1 | cell-free assay | competition with immobilised ligand | 0.1 µM | 100 |
| N[C@H]1CCN(c2nccc(-c3cnn4ncccc34)n2)C1 | binding | – | 1 µM | 100 |
| CC(C)(C)c1ccc(-c2nc(CBr)nn2-c2cccc(O)c2)cc1 | cell-free assay | competition with immobilised ligand | 10 µM | 58 |
| Cn1cc(Cl)c2c(Oc3c(F)cc(Nc4cc(Cl)nc(N)n4)cc3F)ccnc21 | cell-free assay | competition with immobilised ligand | 0.1 µM | 83 |
| C[C@@H]1CCN(c2nccc(-c3cnn4ncccc34)n2)C1 | binding | – | 1 µM | 98 |
| C[C@@H]1CN(c2ccc3ncc(-c4ccc5[nH]nc(C6CC6)c5c4)n3n2)C[C@H](C)O1 | binding | competition with immobilised ligand | 50 nM | 69 |
| N#CC1(c2ccccn2)CCN(Cc2cc(C(=O)N3CCCC3)c(=O)n3ccccc23)CC1 | cell-free assay | competition with immobilised ligand | 1 µM | 72 |
| c1cnn2ncc(-c3ccnc(N4CCC45COC5)n3)c2c1 | binding | – | 1 µM | 70 |
